Data: PubChem BioAssay AID623985 (Broad Institute, 2012)

molecular target: PvdQ acylase (Pseudomonas aeruginosa); assay: P. aeruginosa PvdQ acylase inhibitors, dose response, biochemical, fluorescence, plate reader, dry powder, set 2 (AID 623985); conditions: purified PvdQ, 4-MU laurate fluorescence, 60 min
Summary of the method: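 Material: purified P. aeruginosa PvdQ; Quantity: 0.02 µM PvdQ; Medium: 50 mM Tris pH 8.0, 50 mM NaCl, 0.2 mM TCEP, Triton X-100; Reagent: 4-methylumbelliferone laurate substrate at 0.8 mM final; Timing: 30 min pre-incubation plus 60 min reaction, room temperature; Technique: 4-methylumbelliferone fluorescence, excitation 303–367 nm, emission 440–460 nm.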

Row | AC50 [nM] | SMILES
1 | < 3 | N#CC(c1cccc(C(F)(F)F)n1)c1ccc(Cl)cc1F (stereo unspecified)
2 | 56.9 | CCCCC(C#N)c1ccc(Cl)cc1 (stereo unspecified)
3 | 203 | CC(C)CC(C#N)c1ccc(Cl)cc1 (stereo unspecified)
4 | 609 | N#CC(c1ccc(Cl)cc1)c1ccc(C(F)(F)F)c(Cl)n1 (stereo unspecified)
5 | 46.7 | N#Cc1cccc(C(C#N)c2ccc(Cl)cc2F)n1 (stereo unspecified)
6 | 171 | N#CC(c1ccc(Cl)cc1)c1ccc(C(F)(F)F)cn1 (stereo unspecified)
7 | 1940 | N#Cc1ccc(C(C#N)c2ccc(Cl)cc2Cl)nc1 (stereo unspecified)
8 | 27 | N#CC(c1ccc(C(F)(F)F)cc1)c1cccc(C(F)(F)F)n1 (stereo unspecified)
9 | 96.6 | Cc1ccc(C(C#N)c2ccc(F)cc2)nc1C#N (stereo unspecified)
10 | 293 | CCCC(C#N)c1ccc(Cl)cc1 (stereo unspecified)
11 | 60.6 | N#Cc1cccc(C(C#N)c2ccc(Cl)cc2)n1 (stereo unspecified)
12 | 376 | N#CC(c1cccc(C(F)(F)F)n1)c1ccccc1OC(F)(F)F (stereo unspecified)
13 | 1230 | CC(C#N)(c1ccc(Cl)cc1)c1ccc(C(F)(F)F)cn1 (stereo unspecified)
14 | 227 | N#Cc1cccc(C(C#N)c2ccccc2OC(F)(F)F)n1 (stereo unspecified)
15 | 73.3 | N#CC(c1ccc(Cl)cc1)c1ccc(Cl)cn1 (stereo unspecified)
16 | 597 | N#CC(c1ccc(C(F)(F)F)c(Cl)n1)c1ccccc1OC(F)(F)F (stereo unspecified)
17 | 1590 | CCCCC(C#N)c1ccc(C(F)(F)F)cc1 (stereo unspecified)
18 | 2950 | N#CC(c1ccc(C(F)(F)F)cc1)c1ccc(C(F)(F)F)c(Cl)n1 (stereo unspecified)
19 | 315 | CCCCC(C#N)c1ccc(Cl)cc1F (stereo unspecified)
20 | 150 | Cc1ccc(C(C#N)c2ccc(Cl)cc2)nc1 (stereo unspecified)

Row | AC50 [nM] | SMILES
21 | 1310 | N#Cc1ccc(C(C#N)c2ccc(Cl)cc2)nc1 (stereo unspecified)
22 | 45.5 | CCCCC(C#N)c1ccc(F)cc1 (stereo unspecified)
23 | 4.16 | N#CC(c1ccc(Cl)cc1)c1cccc(C(F)(F)F)n1 (stereo unspecified)
24 | 754 | N#CC(c1cccc(Cl)n1)c1ccccc1OC(F)(F)F (stereo unspecified)
25 | 328 | Cc1ccc(C(C#N)c2ccccc2OC(F)(F)F)nc1C#N (stereo unspecified)
26 | 17.9 | N#CC(c1ccc(Cl)cc1)c1cccc(Cl)n1 (stereo unspecified)
27 | 5.02 | N#CC(c1ccc(F)cc1)c1cccc(C(F)(F)F)n1 (stereo unspecified)
28 | 548 | N#CC(c1ccc(F)cc1)c1ccc(C(F)(F)F)c(Cl)n1 (stereo unspecified)
29 | 2440 | N#CC(c1ccc(C(F)(F)F)c(Cl)n1)c1ccc(Cl)cc1Cl (stereo unspecified)
30 | < 3 | N#CC(c1ccc(Cl)cc1)c1ncccc1Cl (stereo unspecified)
31 | 162 | Cc1cccc(C(C#N)c2ccc(Cl)cc2)n1 (stereo unspecified)
32 | 484 | N#CC(c1ccc(C(F)(F)F)c(Cl)n1)c1ccc(Cl)cc1F (stereo unspecified)
33 | 69.7 | Cc1ccc(C(C#N)c2ccc(Cl)cc2)nc1C#N (stereo unspecified)
34 | 22.4 | N#CC(c1cccc(Cl)n1)c1ccc(Cl)cc1F (stereo unspecified)
35 | 357 | N#CC(c1ccc(C(F)(F)F)cc1)c1cccc(Cl)n1 (stereo unspecified)
36 | 141 | N#CC(c1ccc(Cl)cc1Cl)c1ncccc1Cl (stereo unspecified)
37 | 170 | N#CC(c1cccc(Cl)n1)c1ccc(Cl)cc1Cl (stereo unspecified)
38 | 124 | COc1cccc(C(C#N)c2ccc(F)cc2)n1 (stereo unspecified)
39 | 303 | N#Cc1cccc(C(C#N)c2ccc(Cl)cc2Cl)n1 (stereo unspecified)
40 | 133 | N#CC(CC1CC1)c1ccc(Cl)cc1 (stereo unspecified)

Row | SMILES | AC50 [nM]
41 | CCCCC(C#N)c1ccc(Cl)cc1Cl (stereo unspecified) | 281
